# In ChEMBL document CHEMBL4196202, “Discovery and Structure-Based Optimization of Benzimidazole-Derived Activators of SOS1-Mediated Nucleotide Exchange on RAS” (J Med Chem, 2018):
# The source made the active and inactive calls. The rule behind the calls is not given here.
# Legend:
# [1] = target: T1, Son of sevenless homolog 1 (Homo sapiens, UniProt Q07889); experiment: Binding affinity to human recombinant N-terminal His6-tagged SOS1 (564 to 1049 residues) expressed in BL21-RIL Escherichia coli by fluorescent probe S3 based fluorescence polarization anisotrophy saturation binding assay
# T1 sequence (Q07889 whole entry): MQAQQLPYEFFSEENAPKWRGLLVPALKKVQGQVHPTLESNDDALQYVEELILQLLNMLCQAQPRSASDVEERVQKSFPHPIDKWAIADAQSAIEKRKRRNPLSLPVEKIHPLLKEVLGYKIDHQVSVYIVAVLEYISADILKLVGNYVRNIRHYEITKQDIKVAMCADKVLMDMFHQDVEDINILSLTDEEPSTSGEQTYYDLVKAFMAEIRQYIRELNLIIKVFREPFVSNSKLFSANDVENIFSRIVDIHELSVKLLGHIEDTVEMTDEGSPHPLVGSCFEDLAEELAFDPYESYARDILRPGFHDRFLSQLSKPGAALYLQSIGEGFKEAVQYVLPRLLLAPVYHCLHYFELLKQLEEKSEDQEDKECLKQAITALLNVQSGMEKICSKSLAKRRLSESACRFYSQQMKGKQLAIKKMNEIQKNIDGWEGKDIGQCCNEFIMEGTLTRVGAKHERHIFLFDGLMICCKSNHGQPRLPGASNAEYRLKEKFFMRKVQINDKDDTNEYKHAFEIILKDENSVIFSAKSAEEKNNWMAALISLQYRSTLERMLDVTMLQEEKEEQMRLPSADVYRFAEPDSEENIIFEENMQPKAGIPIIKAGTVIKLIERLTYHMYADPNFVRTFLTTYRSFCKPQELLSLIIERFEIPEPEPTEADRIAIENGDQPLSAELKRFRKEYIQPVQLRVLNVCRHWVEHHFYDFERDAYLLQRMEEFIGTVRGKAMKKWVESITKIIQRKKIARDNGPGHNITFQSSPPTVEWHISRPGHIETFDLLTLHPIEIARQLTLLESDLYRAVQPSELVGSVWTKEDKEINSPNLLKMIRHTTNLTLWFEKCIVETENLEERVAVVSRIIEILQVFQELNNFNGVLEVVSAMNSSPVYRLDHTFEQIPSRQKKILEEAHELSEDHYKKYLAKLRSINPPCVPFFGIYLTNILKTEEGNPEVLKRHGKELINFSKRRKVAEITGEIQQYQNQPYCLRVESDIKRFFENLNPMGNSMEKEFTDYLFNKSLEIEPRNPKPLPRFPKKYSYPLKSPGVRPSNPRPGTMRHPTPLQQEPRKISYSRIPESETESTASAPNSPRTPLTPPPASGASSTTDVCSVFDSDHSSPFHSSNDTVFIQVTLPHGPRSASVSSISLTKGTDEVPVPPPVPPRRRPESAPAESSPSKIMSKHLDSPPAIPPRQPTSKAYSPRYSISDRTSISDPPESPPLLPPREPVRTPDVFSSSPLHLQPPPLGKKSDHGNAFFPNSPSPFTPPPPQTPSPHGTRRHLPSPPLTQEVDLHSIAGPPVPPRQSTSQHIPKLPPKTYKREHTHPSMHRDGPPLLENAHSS
# Procedure, shortened: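 SOS1cat (aa 564–1049) was titrated in a 16-point, 3-fold series from 10 μM top against 50 nM fluorescein probe S3. Buffer was 20 mM Tris-HCl pH 7.5, 50 mM NaCl, 1 mM magnesium chloride. Fluorescence anisotropy was read and Kd reported as mean ± SD of at least three independent experiments.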
# [2] = target: T1, Son of sevenless homolog 1; experiment: Activation of SOS1 in human HeLa cells expressing wild type KRAS assessed as induction of ERK1/2 T202/Y204 phosphorylation incubated for 30 mins by In-cell Western assay; assay type: cell-based
# [3] = target: Son of sevenless homolog 1 (Homo sapiens, UniProt Q07889); experiment: Activation of SOS1 in human NCI-H727 cells expressing KRAS G12V mutant assessed as induction of ERK1/2 T202/Y204 phosphorylation incubated for 30 mins by In-cell Western assay; assay type: cell-based
# [4] = target: T2, Son of sevenless homolog 1 (Homo sapiens) (UniProt Q07889); experiment: Biphasic activity at of SOS1 in human HeLa cells expressing wild type KRAS assessed as induction of ERK1/2 T202/Y204 phosphorylation at 1.5 to 100 uM (lower range) incubated for 30 mins by In-cell Western assay; assay type: cell-based
# T2 sequence (whole entry): T1 sequence (Q07889 whole entry)
# [5] = target: T2, Son of sevenless homolog 1 (Homo sapiens); experiment: Biphasic activity at of SOS1 in human HeLa cells expressing wild type KRAS assessed as reduction in ERK1/2 T202/Y204 phosphorylation at 1.5 to 100 uM (higher range) incubated for 30 mins by In-cell Western assay; assay type: cell-based
# [6] = target: T2, Son of sevenless homolog 1 (Homo sapiens); experiment: Activation of SOS1 in human NCI-H727 cells expressing KRAS G12V mutant assessed as induction of ERK1/2 T202/Y204 phosphorylation at 1.5 to 100 uM (lower range) incubated for 30 mins by In-cell Western assay; assay type: cell-based
# [7] = target: T2, Son of sevenless homolog 1 (Homo sapiens); experiment: Activation of SOS1 in human NCI-H727 cells expressing KRAS G12V mutant assessed as induction of ERK1/2 T202/Y204 phosphorylation at 1.5 to 100 uM (higher range) incubated for 30 mins by In-cell Western assay; assay type: cell-based
# [8] = target: T1, Son of sevenless homolog 1; experiment: Binding affinity to human recombinant N-terminal His6-tagged SOS1 (564 to 1049 residues) expressed in BL21-RIL Escherichia coli by fluorescent probe S2 based fluorescence polarization anisotrophy saturation binding assay
# [9] = target: T2, Son of sevenless homolog 1 (Homo sapiens); experiment: Activation of SOS1 in human HeLa cells expressing wild type KRAS assessed as increase in RAS-GTP levels at 0.3 to 30 uM incubated for 10 mins by active RAS pull-down assay; assay type: cell-based
# Procedure, shortened: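 HeLa cells seeded to reach 70% confluency after 24 h, then treated. RAS-GTP was captured by a RAF1-RBD active RAS pull-down kit, resolved by SDS-PAGE, blotted to PVDF and probed with pan-RAS antibody. Total RAS and α-tubulin inputs served as loading controls. Detection was by fluorescent secondary antibody on an Odyssey imager.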
# [10] = Aqueous solubility in pH 6.8 buffer at 1 mg/mL by HPLC/DAD-UV assay; assay type: physicochemical
# Procedure, shortened: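 Solid compound was dispensed at 1 mg/mL into McIlvaine buffer pH 6.8, with a reference dissolved in acetonitrile/water 1:1 (v/v). Dissolved concentration was quantified by HPLC-DAD-UV. Single experiment.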
# [11] = target: T2, Son of sevenless homolog 1 (Homo sapiens); experiment: Activation of SOS1 in human HeLa cells expressing wild type KRAS assessed as increase in RAS-GTP levels at 10 to 30 uM incubated for 10 mins by active RAS pull-down assay; assay type: cell-based
# Procedure, shortened: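 HeLa cells, STR-authenticated and mycoplasma-negative, were passaged at least twice after thaw (25 passages maximum). They were seeded to reach 70% confluency after 24 h, then treated. Active RAS-GTP was captured by RAF1-RBD pull-down and detected by SDS-PAGE and western blot with a pan-RAS antibody and a fluorescent secondary, read on an Odyssey imager. Total RAS and α-tubulin in the input served as loading controls.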
# [12] = target: T2, Son of sevenless homolog 1 (Homo sapiens); experiment: Activation of SOS1 in human HeLa cells expressing wild type KRAS assessed as increase in RAS-GTP levels at 0.3 uM incubated for 10 mins by active RAS pull-down assay; assay type: cell-based
# [13] = target: T2, Son of sevenless homolog 1 (Homo sapiens); experiment: Activation of SOS1 in human HeLa cells expressing wild type KRAS assessed as induction of ERK1/2 T202/Y204 phosphorylation at 1.5 to 100 uM incubated for 30 mins by In-cell Western assay
# [14] = target: T1, Son of sevenless homolog 1; experiment: Binding affinity to human recombinant N-terminal His6-tagged SOS1 (564 to 1049 residues) expressed in BL21-RIL Escherichia coli by fluorescent probe S1 based fluorescence polarization anisotrophy saturation binding assay
# Procedure, shortened: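 SOS1cat (aa 564–1049) was titrated in a 12-point, 2-fold series from 10 μM top against 50 nM fluorescein-labeled probe. Buffer was 20 mM Tris-HCl pH 7.5, 50 mM NaCl, 1 mM magnesium chloride, with 20 min at room temperature in the dark. Anisotropy was read and Kd reported as mean ± SD of at least three independent experiments.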
SMILES,Kd [1],EC50 [2],EC50 [3],Activity [4],Activity [5],Activity [6],Activity [7],Kd [8],Activity [9],solubility [10],Activity [11],Activity [12],Activity [13],Kd [14]
Cc1cc(Cn2c(N3CC4(CNC4)C3)nc3c(-c4cnc(N)nc4C)cc(Cl)cc32)cc(C)c1F,12 nM,7.8 µM,13.4 µM,Active,Active,Active,Active,–,–,–,–,–,–,–
Cc1cc(Cn2c(N3CC4(CNC4)C3)nc3c(-c4ccccc4Cl)cc(Cl)cc32)cc(C)c1F,12 nM,14 µM,19.7 µM,Active,Active,Active,Active,–,–,–,–,–,–,–
Cc1cc(Cn2c(N3CCNCC3)nc3c(-c4cncnc4C)cc(Cl)cc32)cc(C)c1F,–,10.2 µM,14.5 µM,Active,Active,Active,Active,110 nM,Active,–,–,–,–,–
Cc1ncncc1-c1cc(Cl)cc2c1nc(N1CC3(CNC3)C1)n2Cc1ccc(F)cc1,–,33.2 µM,42.5 µM,Active,inactive,Active,inactive,180 nM,Active,–,–,–,–,–
Cc1cc(Cn2c(N3CC4(CNC4)C3)nc3c(N4CCN(C)CC4)cc(Cl)cc32)cc(C)c1F,44 nM,5.9 µM,10 µM,Active,Active,Active,Active,–,–,> 110 µg/mL,Active,Active,Active,–
Cc1cc(Cn2c(N3CC4(CNC4)C3)nc3c(-c4c(C)n[nH]c4C)cc(Cl)cc32)cc(C)c1F,9 nM,14.1 µM,21.1 µM,Active,Active,Active,Active,–,–,–,–,–,–,–
Cc1cc(Cn2c(N3CCNCC3)nc3ccc(Cl)cc32)cc(C)c1F,–,14.5 µM,21.2 µM,Active,Active,Active,Active,–,–,–,–,–,–,460 nM
Cc1nc(N)ncc1-c1cc(Cl)cc2c1nc(N1CC3(CNC3)C1)n2Cc1ccc(F)cc1,36 nM,14 µM,27.5 µM,Active,Active,Active,inactive,–,–,–,–,–,–,–
Cc1cc(Cn2c(N3CCNCC3)nc3c(-c4ccccc4Cl)cc(Cl)cc32)cc(C)c1F,–,11 µM,36.8 µM,Active,Active,Active,inactive,–,–,–,–,–,–,120 nM
Cc1cc(Cn2c(N3CCNCC3)nc3c(N4CCN(C)CC4)cc(Cl)cc32)cc(C)c1F,–,–,–,Active,Active,–,Active,–,–,–,Active,–,Active,–
Cc1cc(Cn2c(N3CC4(CNC4)C3)nc3c(-c4cncnc4C)cc(Cl)cc32)cc(C)c1F,16 nM,11.4 µM,15.7 µM,Active,Active,Active,Active,–,Active,3 µg/mL,–,–,–,–
Cc1cc(Cn2c(N3CCNCC3)nc3c(-c4ccccc4C(F)(F)F)cc(Cl)cc32)cc(C)c1F,–,–,–,–,–,–,–,–,–,–,–,–,–,150 nM
